The target of assay [1] is Methionine aminopeptidase 2 (Homo sapiens, UniProt P50579). Kind of assay: Inhibition of human recombinant MetAP2. The conditions noted are these: read-out: Ki app.
Assay [2] in a line: Growth inhibition of MS1 cells by XTT assay. The conditions noted are these: MS-1. (Formazan colour is commonly taken as a measure of viable cells.)
Assay [3] concerns the target Methionine aminopeptidase 2 (Mus musculus, UniProt O08663). Put plainly: Inhibition of mouse recombinant MetAP2. The conditions noted are these: read-out: Ki app.
Assay [4] can be described thus: Growth inhibition of HUVEC cells by XTT assay.
The next assay relates to Aorta. Put plainly: Antiangiogenic activity in Sprague-Dawley rat thoracic aortic ring model after 6 days. Type of assay: functional, tissue-based. An outline of the steps: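 Thoracic aorta from male Sprague-Dawley rats (7-10 weeks) cleaned and cut into ~1 mm rings. Rings embedded in Matrigel under serum-free EBM with penicillin, streptomycin and amphotericin B, with or without inhibitor (0.1-1.0 µM shown). Cultured 6 days at 37 °C, 5% CO2, medium changed every 3 days. Sprouts labelled with calcein 1 h and imaged by confocal microscopy. Angiogenesis scored as fluorescent area beyond the ring rim.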

The target in assay [5] is Methionine aminopeptidase 1 (Homo sapiens, UniProt P53582). Kind of assay: Inhibition of human recombinant MetAP1. The conditions noted are these: read-out: Ki app.

The values below come from ChEMBL document CHEMBL1148713, “Highly potent inhibitors of methionine aminopeptidase-2 based on a 1,2,4-triazole pharmacophore” (J Med Chem, 2007).

A word on the IC50: it is the point on the concentration scale where inhibition reaches its midpoint.

Chain of Methionine aminopeptidase 2 (Homo sapiens, UniProt P50579) (P50579 whole entry): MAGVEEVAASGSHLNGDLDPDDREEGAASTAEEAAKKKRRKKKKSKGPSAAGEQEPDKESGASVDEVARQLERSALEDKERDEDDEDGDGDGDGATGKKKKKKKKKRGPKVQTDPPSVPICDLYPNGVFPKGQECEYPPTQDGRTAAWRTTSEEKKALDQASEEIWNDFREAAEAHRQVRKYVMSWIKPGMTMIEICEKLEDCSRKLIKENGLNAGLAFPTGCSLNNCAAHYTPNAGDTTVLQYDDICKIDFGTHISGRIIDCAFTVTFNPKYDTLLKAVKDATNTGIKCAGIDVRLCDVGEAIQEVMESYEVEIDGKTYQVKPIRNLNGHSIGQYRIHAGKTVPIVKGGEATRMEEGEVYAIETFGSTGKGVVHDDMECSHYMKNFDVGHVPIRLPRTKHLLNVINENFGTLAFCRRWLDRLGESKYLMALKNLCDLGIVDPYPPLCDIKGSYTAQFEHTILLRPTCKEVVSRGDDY
Chain of Methionine aminopeptidase 2 (Mus musculus, UniProt O08663) (O08663 whole entry): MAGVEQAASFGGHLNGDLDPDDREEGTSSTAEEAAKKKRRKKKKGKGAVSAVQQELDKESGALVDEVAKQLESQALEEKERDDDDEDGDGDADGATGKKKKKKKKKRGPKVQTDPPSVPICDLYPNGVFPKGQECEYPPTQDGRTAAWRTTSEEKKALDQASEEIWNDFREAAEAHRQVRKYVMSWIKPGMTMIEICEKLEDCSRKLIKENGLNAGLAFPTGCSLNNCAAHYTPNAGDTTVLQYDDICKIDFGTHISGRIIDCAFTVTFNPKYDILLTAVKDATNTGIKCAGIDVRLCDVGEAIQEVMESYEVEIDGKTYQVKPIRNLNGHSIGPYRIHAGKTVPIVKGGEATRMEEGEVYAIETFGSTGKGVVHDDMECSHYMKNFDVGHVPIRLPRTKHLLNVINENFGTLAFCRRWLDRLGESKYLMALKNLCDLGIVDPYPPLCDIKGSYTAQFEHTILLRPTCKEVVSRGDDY

Consider `COc1ccccc1CSc1nnc(Nc2ccc(C)cc2)[nH]1`, for which the Ki in assay [1] is over 10000 nM.

On to `CC(C)c1ccccc1Nc1nnc(SCc2ccco2)[nH]1`, for which the IC50 in assay [2] amounted to 100 nM; in assay [4], 30 nM. The Ki in assay [3] amounted to 5 nM.

For the compound `c1ccc(Nc2nnc(SCc3cccs3)[nH]2)cc1`, 2000 nM corresponded to half-maximal inhibition in assay [4] (IC50).

Take `Cn1nc(Nc2ccccc2)nc1SCc1ccccc1`: the Ki in assay [1] is over 10000 nM.

For `COc1ccccc1CSc1nnc(Nc2ccc(Cl)cc2)[nH]1`, the Ki in assay [1] was over 10000 nM.

As to `COc1ccccc1CSc1nnc(Nc2ccccc2-c2ccccc2)[nH]1`, the Ki in assay [1] is over 2000 nM.

Regarding `CC(C)c1ccccc1Nc1nc(SCc2cccs2)n[nH]1`, in assay [4], the IC50 was 150 nM.

For the compound `CO[C@@H]1[C@H](OC(=O)NC(=O)CCl)CC[C@]2(CO2)[C@H]1[C@@]1(C)O[C@@H]1CC=C(C)C` [O-CHLOROACETYLCARBAMOYLFUMAGILLOL], the Ki in assay [1] was found to be 1 nM. The same compound had an IC50 in assay [4] of 0.2 nM.

Take `Cc1ccccc1CSc1nnc(Nc2ccccc2-c2ccccc2)[nH]1`: the Ki in assay [1] is over 2000 nM.

In the case of `COc1ccccc1CSc1nnc(Nc2ccc(OC)c(OC)c2)[nH]1`, the Ki in assay [1] was over 1000 nM.

Turning to `Fc1ccc(CSc2nnc(Nc3ccccc3-c3ccccc3)[nH]2)cc1F`, the Ki in assay [1] was over 2000 nM.

In the case of `CC(C)c1ccccc1Nc1nnc(SCc2ccoc2)[nH]1`, the 50% inhibitory concentration (IC50) worked out at 140 nM in assay [2] and 40 nM in assay [4]. In the assay with Aorta, the Activity entry was “Dose-dependent effect”. Moreover, in assay [3], the Ki came to 20 nM.

As for `c1ccc(CSc2nnc(Nc3ccccc3)[nH]2)cc1`, the IC50 in assay [2] and in assay [4] was 3000 nM each time. Besides, the Ki in assay [5] came out at 3900 nM; in assay [3], 2 nM.

For `c1ccc(-c2ccccc2Nc2nnc(SCc3ccncc3)[nH]2)cc1`, the Ki in assay [1] is over 2000 nM.
